What was measured:
[1] = system: Plasmodium falciparum 3D7 strain (CQ-sensitive); experiment: P. falciparum in vitro parasite growth inhibition; assay type: cell-based
How it was run: (§1)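 Asynchronous culture (65–75% rings, 0.5% parasitemia, 2.5% hematocrit) in RPMI 1640/0.5% Albumax II/5 µM hypoxanthine. Triplicate 3-fold dilutions, 10.0–0.0412 µg/mL, DMSO ≤0.01% final. 37 °C, 5% CO2, 24 h, then [3H]hypoxanthine 0.2 µCi/well for a further 24 h. Plates frozen, harvested, scintillation-counted. IC50 curve-fitted, mean of independent experiments. SI = KB IC50 (72 h, Alamar Blue)/parasite IC50. RI from K1 and 3D7 IC50s.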

[2] = system: Plasmodium falciparum K1 strain (CQ-resistant); experiment: P. falciparum in vitro parasite growth inhibition; assay type: cell-based; conditions: for RI (K1/3D7) Resistance Index: ratio of K1 and 3D7 IC50
How it was run: as §1

## CCN(CC)CCCC(C)Nc1ccnc2cc(Cl)ccc12 (stereo not drawn) [CQ, Chloroquine diphosphate]
[1]; (KB IC50)/(3D7 IC50)
  SI 3D7 Selectivity Index: 8150
[1]; Plasmodium falciparum, 3D7, read-out: 3D7 IC50
  IC50: 13.5 nM
[2]; (KB IC50)/(K1 IC50)
  SI K1 Selectivity Index: 161
[2]; Plasmodium falciparum, K1, read-out: K1 IC50
  IC50: 682 nM
[2]
  RI (K1/3D7) Resistance Index: 50.52
[2]; listed as chloroquine
  RI (K1/3D7) Resistance Index: 50

Source: publication PMC6245472 (Molecules, 2008)
